Reference: ChEMBL document CHEMBL3616427, “Design, synthesis, and biological evaluation of amide imidazole derivatives as novel metabolic enzyme CYP26A1 inhibitors” (Bioorg Med Chem, 2015)

Tests used:
Cytochrome P450 26A1 [1] = molecular target: T1, Cytochrome P450 26A1 (Homo sapiens, UniProt O43174); experiment: Inhibition of CYP26A1 (unknown origin)
T1 sequence (O43174 whole entry): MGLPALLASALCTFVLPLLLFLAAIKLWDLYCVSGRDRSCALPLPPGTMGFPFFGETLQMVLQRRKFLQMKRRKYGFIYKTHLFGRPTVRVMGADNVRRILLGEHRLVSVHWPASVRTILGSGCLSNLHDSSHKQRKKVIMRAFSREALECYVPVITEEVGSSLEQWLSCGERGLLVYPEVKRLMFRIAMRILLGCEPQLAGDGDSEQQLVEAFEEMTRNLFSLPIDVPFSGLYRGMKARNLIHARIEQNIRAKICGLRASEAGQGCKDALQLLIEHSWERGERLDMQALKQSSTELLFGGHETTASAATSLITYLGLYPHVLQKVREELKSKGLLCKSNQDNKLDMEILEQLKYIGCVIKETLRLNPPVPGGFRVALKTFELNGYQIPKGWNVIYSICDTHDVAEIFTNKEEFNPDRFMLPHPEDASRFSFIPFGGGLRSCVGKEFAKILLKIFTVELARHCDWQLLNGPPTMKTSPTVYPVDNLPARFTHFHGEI

Cytochrome P450 26A1 [2] = molecular target: T1, Cytochrome P450 26A1; experiment: Inhibition of CYP26A1 in ATRA-induced human HL60 cell microsomes incubated for 30 mins in dark condition with NADPH and ATRA by HPLC method; format: cell-based, HL-60
HL-60 [3] = experiment: Growth inhibition of human HL60 cells at 10 uM incubated for 48 hrs by MTT assay; format: functional; settings: HL-60, 48 h, read-out: GI
In short: (§1)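 HL-60 cells plated at 1–104 cells/well (so in the source) and held 24 h at 37 °C, then exposed 48 h to inhibitor at 10 µM and/or ATRA at 0.1 µM. MTT (2 mg/mL) was added for 4 h at 37 °C, the supernatant was discarded, formazan was dissolved in DMSO and absorbance read at 570 nm. Percent growth inhibition reported.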

HL-60 [4] = experiment: Growth inhibition of human HL60 cells at 10 uM incubated for 48 hrs in presence of 0.1 uM ATRA by MTT assay; format: functional; in short: as §1
HL-60 [5] = experiment: Induction of cell differentiation in human HL60 cells at 10 uM incubated for 72 hrs by NBT dye based assay; format: functional
HL-60 [6] = experiment: Induction of cell differentiation in human HL60 cells at 10 uM incubated for 72 hrs in presence of 0.1 uM ATRA by NBT dye based assay; format: functional
Cytochrome P450 3A4 = Cytochrome P450 3A4 (Homo sapiens, UniProt P08684); experiment: Inhibition of CYP3A4 (unknown origin) incubated for 45 mins using NADPH by fluorescence assay; format: ADME
Cytochrome P450 3A4, sequence (P08684 whole entry): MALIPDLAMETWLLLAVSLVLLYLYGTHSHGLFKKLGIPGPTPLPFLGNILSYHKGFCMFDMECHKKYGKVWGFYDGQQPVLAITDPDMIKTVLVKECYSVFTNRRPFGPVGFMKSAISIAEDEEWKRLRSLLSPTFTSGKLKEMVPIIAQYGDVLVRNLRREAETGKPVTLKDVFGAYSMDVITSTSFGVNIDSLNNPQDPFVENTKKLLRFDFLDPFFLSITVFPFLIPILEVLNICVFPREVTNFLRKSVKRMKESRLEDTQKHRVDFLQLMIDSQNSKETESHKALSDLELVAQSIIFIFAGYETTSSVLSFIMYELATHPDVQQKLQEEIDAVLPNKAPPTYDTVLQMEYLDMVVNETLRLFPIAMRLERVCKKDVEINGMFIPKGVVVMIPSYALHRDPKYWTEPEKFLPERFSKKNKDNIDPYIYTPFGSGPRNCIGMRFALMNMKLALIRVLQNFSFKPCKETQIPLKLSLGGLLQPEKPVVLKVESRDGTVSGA

Cytochrome P450 2D6 = Cytochrome P450 2D6 (Homo sapiens, UniProt P10635); experiment: Inhibition of CYP2D6 (unknown origin) incubated for 45 mins using NADPH and ATRA by HPLC assay; format: ADME
Cytochrome P450 2D6, sequence (P10635 whole entry): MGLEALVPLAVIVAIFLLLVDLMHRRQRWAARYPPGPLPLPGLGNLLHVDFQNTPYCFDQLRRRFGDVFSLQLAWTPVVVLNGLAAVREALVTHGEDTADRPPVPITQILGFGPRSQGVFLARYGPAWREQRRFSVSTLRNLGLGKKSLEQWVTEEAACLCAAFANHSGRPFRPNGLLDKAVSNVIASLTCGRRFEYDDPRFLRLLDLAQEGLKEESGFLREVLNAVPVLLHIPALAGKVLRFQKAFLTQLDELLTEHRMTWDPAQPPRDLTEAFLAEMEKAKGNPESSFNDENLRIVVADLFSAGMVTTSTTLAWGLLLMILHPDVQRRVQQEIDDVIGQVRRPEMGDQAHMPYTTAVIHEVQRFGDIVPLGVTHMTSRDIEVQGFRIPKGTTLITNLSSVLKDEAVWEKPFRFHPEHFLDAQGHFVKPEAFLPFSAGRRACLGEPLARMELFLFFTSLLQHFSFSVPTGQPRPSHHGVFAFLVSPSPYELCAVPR

Cytochrome P450 26A1 [7] = molecular target: T1, Cytochrome P450 26A1; experiment: Inhibition of CYP26A1-mediated ATRA metabolism in human HL60 cells assessed as ATRA level at 5 uM incubated for 24 hrs by HPLC method (reference value: 7.19 uM); format: cell-based; settings: hl-60, 24 h
Cytochrome P450 26A1 [8] = molecular target: T1, Cytochrome P450 26A1; experiment: Inhibition of CYP26A1-mediated ATRA metabolism in human HL60 cells assessed as ATRA level at 5 uM incubated for 48 hrs by HPLC method (reference value: 4.95 uM); format: cell-based; settings: hl-60, 48 h
Cytochrome P450 26A1 [9] = molecular target: T1, Cytochrome P450 26A1; experiment: Inhibition of CYP26A1-mediated ATRA metabolism in human HL60 cells assessed as ATRA level at 5 uM incubated for 72 hrs by HPLC method (reference value: 3.6 uM); format: cell-based; settings: hl-60, 72 h
Cytochrome P450 26A1 [10] = molecular target: T1, Cytochrome P450 26A1; experiment: Inhibition of CYP26A1-mediated ATRA metabolism in human HL60 cells assessed as ATRA level at 5 uM incubated for 96 hrs by HPLC method (reference value: 1.21 uM); format: cell-based; settings: hl-60, 96 h
[11] = Selectivity index, ratio of IC50 for CYP3A4 (unknown origin) to IC50 for CYP26A1 in ATRA-induced human HL60 cell microsomes; parameters: species or system HL-60
[12] = Selectivity index, ratio of IC50 for CYP2D6 (unknown origin) to IC50 for CYP26A1 in ATRA-induced human HL60 cell microsomes; parameters: species or system HL-60
HL-60 [13] = experiment: Growth inhibition of human HL60 cells at 0.1 uM incubated for 48 hrs by MTT assay; format: functional; settings: HL-60, 48 h, read-out: GI; in short: as §1
HL-60 [14] = experiment: Induction of cell differentiation in human HL60 cells at 0.1 uM incubated for 72 hrs by NBT dye based assay; format: functional

Row | IC50 (Cytochrome P450 26A1 [2]) [nM] | Compound | inhibition of growth at 10 µM (HL-60 [3]) [%] | growth inhibition (GI) (HL-60 [4]) [%] | Activity (HL-60 [5]) [%] | Activity (HL-60 [6]) [%] | other results
1 | – | CCC(CC)[C@H](c1ccc(Nc2nc3ccccc3s2)cc1)n1cncn1 | – | – | – | – | IC50 (Cytochrome P450 26A1 [1]): 4 nM
2 | 370 | COC(=O)C(Cn1ccnc1)NC(=O)c1ccc(-c2ccccc2)cc1 (stereo not drawn) | 9.64 | 51.38 | 0 | 47.69 | –
3 | 650 | CCOC(=O)C(Cn1ccnc1)NC(=O)c1ccc(-c2ccccc2)cc1 (stereo not drawn) | 7.61 | 48.19 | 0 | 45.64 | –
4 | 790 | CCCOC(=O)C(Cn1ccnc1)NC(=O)c1ccc(-c2ccccc2)cc1 (stereo not drawn) | 5.04 | 42.92 | 0 | 44.78 | –
5 | 540 | CC(C)OC(=O)C(Cn1ccnc1)NC(=O)c1ccc(-c2ccccc2)cc1 (stereo not drawn) | 6.58 | 54.58 | 0 | 53.91 | –
6 | 970 | CC(C)COC(=O)C(Cn1ccnc1)NC(=O)c1ccc(-c2ccccc2)cc1 (stereo not drawn) | 8.99 | 46.55 | 0 | 39.87 | –
7 | 220 | COC(=O)C(Cn1ccnc1)NC(=O)c1c(C)nn(-c2ccccc2)c1Cl (stereo not drawn) | 10.9 | 55.36 | 0 | 50.51 | IC50 (Cytochrome P450 3A4): 1170 nM; IC50 (Cytochrome P450 2D6): 5560 nM; Activity (Cytochrome P450 26A1 [7]): 9.3 µM; Activity (Cytochrome P450 26A1 [8]): 7.45 µM; Activity (Cytochrome P450 26A1 [9]): 5.67 µM; Activity (Cytochrome P450 26A1 [10]): 3.51 µM
8 | 600 | CCOC(=O)C(Cn1ccnc1)NC(=O)c1c(C)nn(-c2ccccc2)c1Cl (stereo not drawn) | 7.25 | 52.17 | 0 | 46.44 | –
9 | 620 | CCCOC(=O)C(Cn1ccnc1)NC(=O)c1c(C)nn(-c2ccccc2)c1Cl (stereo not drawn) | 6.59 | 45.58 | 0 | 43.83 | –
10 | 460 | Cc1nn(-c2ccccc2)c(Cl)c1C(=O)NC(Cn1ccnc1)C(=O)OC(C)C (stereo not drawn) | 4.98 | 44.79 | 0 | 51.85 | IC50 (Cytochrome P450 3A4): 4920 nM; IC50 (Cytochrome P450 2D6): 9640 nM; Ratio IC50 [11]: 11; Ratio IC50 [12]: 21; Activity (Cytochrome P450 26A1 [7]): 9.22 µM; Activity (Cytochrome P450 26A1 [8]): 7.87 µM; Activity (Cytochrome P450 26A1 [9]): 6.06 µM; Activity (Cytochrome P450 26A1 [10]): 4.41 µM
11 | 1020 | Cc1nn(-c2ccccc2)c(Cl)c1C(=O)NC(Cn1ccnc1)C(=O)OCC(C)C (stereo not drawn) | 8.24 | 43.54 | 0 | 40.79 | –
12 | 410 | COC(=O)C(Cn1ccnc1)NC(=O)c1nc2ccccc2s1 (stereo not drawn) | 8.64 | 50.36 | 0 | 49.11 | –
13 | 740 | CCOC(=O)C(Cn1ccnc1)NC(=O)c1nc2ccccc2s1 (stereo not drawn) | 6.66 | 45.4 | 0 | 48.31 | –
14 | 840 | CCCOC(=O)C(Cn1ccnc1)NC(=O)c1nc2ccccc2s1 (stereo not drawn) | 7.64 | 47.83 | 0 | 42.62 | –
15 | 630 | CC(C)OC(=O)C(Cn1ccnc1)NC(=O)c1nc2ccccc2s1 (stereo not drawn) | 5.04 | 46.36 | 0 | 50.85 | –
16 | 1110 | CC(C)COC(=O)C(Cn1ccnc1)NC(=O)c1nc2ccccc2s1 (stereo not drawn) | 9.49 | 43.33 | 0 | 38.62 | –
17 | – | CC(C(c1ccc(Nc2nc3ccccc3s2)cc1)n1cncn1)N(C)C (stereo not drawn) | – | – | – | – | IC50 (Cytochrome P450 26A1 [1]): 10 nM
18 | – | Clc1cccc(C(c2ccc3[nH]cnc3c2)n2ccnc2)c1 (stereo not drawn) [LIAROZOLE] | 16.4 | 48.37 | 0 | 45.55 | IC50 (Cytochrome P450 2D6): 4760 nM
19 | – | CC1=C(/C=C/C(C)=C/C=C/C(C)=C/C(=O)O)C(C)(C)CCC1 [TRETINOIN] | – | – | – | – | inhibition of growth at 0.1 µM (HL-60 [13]): 21.8%; Activity (HL-60 [14]): 28.04%
